Here are results for 14 molecules from PubChem BioAssay.

Assay [1] can be described thus: Her2 expression decrease, cell viability multiplex – SKBR3 breast tumor cells, AlphaScreen, ATP viability, primary screen (AID 461;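 active means Her2 level under about 52% in both replicate screens, with viability over 70% of control, limit read from the data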;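 on Her2 level: lower value means less Her2 protein in the cells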;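 on viability: percent of carrier control wells set as 100% viability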). To be noted: SKBR3 Her2 protein level, 18-24 h, measured here: SKBR3 viability, ATP luminescence, at 10 µM. (In general: In Alpha technology, singlet oxygen from a donor bead excites a nearby acceptor bead.)
Assay [2] deals with Receptor tyrosine-protein kinase erbB-2 (Homo sapiens) (UniProt P04626). Described as above. To be noted: 18-24 h, at 10 µM, stronger effect = lower value.
A short description of assay [3]: reduced viability of SK-BR-3 breast cancer cells – cell-based, 24 h, human, pilot screen (AID 572;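 active means viability at or below 10% of carrier control in both of two separate runs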;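 further: compound exposure lasted between 18 and 24 h rather than exactly 24 h; 100% = carrier-treated control wells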). To be noted: SK-BR-3 viability, CellTiter-Glo luminescence, at 10 µM, stronger effect = lower value.
Assay [4] is described as follows: HUVEC growth inhibition – cell-based, human, primary screen (AID 575).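 Further: 100% = median of untreated cell wells with 0.1% DMSO on each plate.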 To be noted: HUVEC proliferation, CellTiter-Glo luminescence, 72 h; at 10 µM; stronger effect = lower value. In a few lines:
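System: primary human umbilical vein endothelial cells; Quantity: 1250 endothelial cells in each well; Buffer or medium: supplemented EBM, 2% fetal bovine serum; Doses: one dose, 10 µM final, 0.1% DMSO; Incubation: 72 h compound incubation; Technique: ATP-based CellTiter-Glo luminescent read; Evaluation: percent of median DMSO-control luminescence; Controls: vehicle and MePR control wells.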
On the technique in general: ATP-based viability assays read luminescence as a measure of living cells.

Assay [5] is described as follows: H69AR cell proliferation blockers – human, duplicate replicates, primary screen (AID 580;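 active means viability at or under a set limit in both replicates, limit being median viability minus 3 SD, cut at about 48% in these data, passing the limit was not always enough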;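 further: 100% = mean luminescence of untreated wells and 0% = no signal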). To be noted: H69AR lung tumor cells viability, ATP luminescence, 72 h; at 10 µM; stronger effect = lower value.
Assay [6] can be described thus: MRP1 drug-resistance reversers in H69AR cells – cell-based, doxorubicin co-treatment, pilot screen (AID 601;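 active means viability loss from added drug above about 55%, and viability with drug at most 40%, in both replicates, limit read from the data, passing the limit was not always enough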). To be noted: CellTiter-Glo, 72 h, at 10 µM; for differential viability (reversal): stronger effect = higher value.
The nature of assay [7]: yeast transport mutant growth inhibition pilot in 384-well plates, post-Golgi transport modulator project (AID 636; in the data active means inhibition above about 31%). To be noted: absorbance 615 nm, about 18 h, stronger effect = higher value.
Assay [8] in a line: growth suppression of yeast trafficking mutant, preliminary HTS, modulators of trafficking downstream of Golgi apparatus project, 1536-format plate, OD 615 nm (AID 637; in the data active means inhibition above about 30%). To be noted: yeast transport mutant growth, absorbance 615 nm, 18 h; stronger effect = higher value.
Setting [9] is: H69AR cells + 2 uM doxorubicin, measured here: viability with 2 uM doxorubicin, stronger effect = lower value.
The mark [10] stands for this setting: H69AR cells, compound alone cytotoxicity.

Activity calls are given as the source filed them.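 How the source made its calls, unless noted: active means viability at or below 30% in both replicate assays; inconclusive means viability at or below 30% in just one of the two assays; inactive means the rest.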

Sequence of Receptor tyrosine-protein kinase erbB-2 (Homo sapiens) (P04626 whole entry, looked up): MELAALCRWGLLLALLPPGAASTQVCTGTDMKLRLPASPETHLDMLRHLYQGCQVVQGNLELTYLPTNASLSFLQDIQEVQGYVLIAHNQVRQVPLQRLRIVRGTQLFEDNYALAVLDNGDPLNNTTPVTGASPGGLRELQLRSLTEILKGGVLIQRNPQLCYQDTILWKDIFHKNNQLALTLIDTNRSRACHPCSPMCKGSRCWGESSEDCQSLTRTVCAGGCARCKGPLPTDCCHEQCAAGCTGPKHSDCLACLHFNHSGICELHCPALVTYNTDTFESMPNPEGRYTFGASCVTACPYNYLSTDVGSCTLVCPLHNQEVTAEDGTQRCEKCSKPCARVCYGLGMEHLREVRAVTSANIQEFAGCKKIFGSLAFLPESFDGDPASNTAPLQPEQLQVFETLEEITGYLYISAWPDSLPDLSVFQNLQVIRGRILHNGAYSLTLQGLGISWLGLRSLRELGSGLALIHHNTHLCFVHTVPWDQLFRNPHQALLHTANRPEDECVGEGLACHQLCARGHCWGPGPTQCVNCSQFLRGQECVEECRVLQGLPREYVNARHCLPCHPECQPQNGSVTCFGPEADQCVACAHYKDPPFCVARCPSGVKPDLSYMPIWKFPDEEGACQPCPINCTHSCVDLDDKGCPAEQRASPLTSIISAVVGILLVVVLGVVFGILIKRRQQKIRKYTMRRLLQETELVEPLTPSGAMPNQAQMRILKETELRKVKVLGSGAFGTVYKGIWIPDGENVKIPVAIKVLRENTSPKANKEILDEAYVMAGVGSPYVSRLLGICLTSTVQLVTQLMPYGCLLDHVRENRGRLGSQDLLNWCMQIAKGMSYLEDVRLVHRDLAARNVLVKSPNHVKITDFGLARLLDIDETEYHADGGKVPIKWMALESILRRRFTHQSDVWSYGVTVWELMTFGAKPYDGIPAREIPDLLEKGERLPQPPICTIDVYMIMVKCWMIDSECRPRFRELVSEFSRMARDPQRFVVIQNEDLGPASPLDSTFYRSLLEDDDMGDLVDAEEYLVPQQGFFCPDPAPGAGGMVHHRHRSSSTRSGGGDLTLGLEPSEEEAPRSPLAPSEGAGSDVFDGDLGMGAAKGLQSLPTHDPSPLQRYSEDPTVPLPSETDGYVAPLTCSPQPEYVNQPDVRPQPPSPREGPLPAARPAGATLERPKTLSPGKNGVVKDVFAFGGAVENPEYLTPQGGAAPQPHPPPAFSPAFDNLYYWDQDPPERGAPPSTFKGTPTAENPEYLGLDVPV

For `CCOC(=O)c1[nH]c(C)c(C(=O)Nc2cc(OC)ccc2OC)c1C`, the viability – broadly, a read-out of living cells in per cent, often relative to untreated cells – in assay [1] is 81%; in assay [3] it was 81% (inactive); in assay [4], 47.4% (inactive); in assay [5], 25.5% (active); in assay [6] (setting [9]), 71.3%; in assay [6] (setting [10]), 25.5%. In addition, the Her2 level in assay [2] is 65% (inactive). Besides, the differential viability (reversal) in assay [6] (H69AR cells + 2 uM doxorubicin) is -45.8% (inactive). Besides, the inhibition (commonly the change of the read-out against control, counted positive when it falls) is -2.24% (inactive) in assay [7] and -4.92% (inactive) in assay [8].

Regarding `O=C(COC(=O)Cc1cccc(C(F)(F)F)c1)NCC1CCCO1` (stereo not given), the viability in assay [1] is 94%; in assay [3] it was 94% (inactive); in assay [4], 96.5% (inactive); in assay [5] it was 96.4% (inactive); in assay [6] (setting [9]), 73.5%; in assay [6] (setting [10]), 96.4%. In addition, the Her2 level in assay [2] was 98.5% (inactive). Further, the differential viability (reversal) in assay [6] (H69AR cells + 2 uM doxorubicin) is 22.8% (inactive). For the same molecule, the inhibition is -5.13% (inactive) in assay [7] and -4.36% (inactive) in assay [8].

Consider `Cc1cc(NC(=O)CSc2nnc(C3CC3)n2C)no1`, for which the viability in assay [1] was 91%; in assay [3], 91% (inactive); in assay [4], 92.4% (inactive); in assay [5] it was 100% (inactive); in assay [6] (setting [9]), 100%; in assay [6] (setting [10]), 100%. Moreover, in assay [2], the Her2 level is 80% (inactive). Besides, the differential viability (reversal) in assay [6] (H69AR cells + 2 uM doxorubicin) is 0.235% (inactive). In addition, the inhibition in assay [7] was -0.53% (inactive); in assay [8], -2.91% (inactive).

Turning to `Cn1nnc2c(sc3nc(N4CCOCC4)c4c(c32)CCCC4)c1=O`, the viability in assay [1] was 100%; in assay [3], 100% (inactive); in assay [4] it was 90.9% (inactive); in assay [5], 81.6% (inactive); in assay [6] (setting [9]) it was 89.3%; in assay [6] (setting [10]), 81.6%. In assay [2], the Her2 level was 114% (inactive). Moreover, the differential viability (reversal) in assay [6] (H69AR cells + 2 uM doxorubicin) was -7.71% (inactive). The values for the inhibition in assay [7] and in assay [8] were -0.53% (inactive) and -5.08% (inactive), respectively.

Turning to `O=C(Nc1ccc2c(c1)OCO2)C(c1ccccc1)N1CCC2(CC1)OCCO2` (stereo not given), the viability in assay [1] is 96.5%; in assay [3], 96.5% (inactive); in assay [4], 82.6% (inactive); in assay [5], 96.3% (inactive); in assay [6] (setting [9]), 88.6%; in assay [6] (setting [10]) it was 96.3%. Besides, the Her2 level in assay [2] was 101% (inactive). Besides, the differential viability (reversal) in assay [6] (H69AR cells + 2 uM doxorubicin) is 7.72% (inactive). The inhibition in assay [7] was -3.78% (inactive); in assay [8], 14.9% (inactive).

`CC(CCc1ccccc1)NC(=O)c1ccc(Br)o1` (stereo not given): the viability is 110% in assay [1]; 110% (inactive) in assay [3]; 88.5% (inactive) in assay [4]; 93.5% (inactive) in assay [5]; 84% in assay [6] (setting [9]); 93.5% in assay [6] (setting [10]). In assay [2], the Her2 level is 86% (inactive). In assay [6] (H69AR cells + 2 uM doxorubicin), the differential viability (reversal) was 9.45% (inactive). Further, the inhibition in assay [7] was -4.93% (inactive); in assay [8], 0.63% (inactive).

Regarding `CC(C)C(c1nnnn1C1CCCC1)N1CCN(C(=O)c2ccco2)CC1` (stereo not given), the viability in assay [1] was 114%; in assay [3] it was 114% (inactive); in assay [4], 82.1% (inactive); in assay [5], 88.8% (inactive); in assay [6] (setting [9]), 72.9%; in assay [6] (setting [10]), 88.8%. In assay [2], the Her2 level is 96% (inactive). Besides, the differential viability (reversal) in assay [6] (H69AR cells + 2 uM doxorubicin) was 15.8% (inactive). In addition, the inhibition is -1.82% (inactive) in assay [7] and -11.8% (inactive) in assay [8].

For the molecule `O=C(O)C1CCCN1c1ncnc2c1oc1ccccc12` (stereo not given), the viability was 101% in assay [1]; 101% (inactive) in assay [3]; 81% (inactive) in assay [4]; 92.3% (inactive) in assay [5]; 99.4% in assay [6] (setting [9]); 92.3% in assay [6] (setting [10]). The Her2 level in assay [2] was 92% (inactive). Also, in assay [6] (H69AR cells + 2 uM doxorubicin), the differential viability (reversal) is -7.12% (inactive). For the same molecule, the inhibition in assay [7] is -0.4% (inactive); in assay [8], -7.1% (inactive).

For `Fc1ccc(-c2cnc[nH]2)cc1`, the viability was 98.5% in assay [1]; 98.5% (inactive) in assay [3]; 80.8% (inactive) in assay [4]; 96.7% (inactive) in assay [5]; 90.4% in assay [6] (setting [9]); 96.7% in assay [6] (setting [10]). In addition, the Her2 level in assay [2] was 99.5% (inactive). Besides, the differential viability (reversal) in assay [6] (H69AR cells + 2 uM doxorubicin) is 6.2% (inactive). The inhibition is 1.32% (inactive) in assay [7] and -8.55% (inactive) in assay [8].

With `O=P(O)(O)C(O)C(F)(F)C(F)(F)C(F)(F)C(F)F` (stereo not given), the viability in assay [1] was 108%; in assay [3], 108% (inactive); in assay [4] it was 110% (inactive); in assay [5], 92.5% (inactive); in assay [6] (setting [9]), 98.1%; in assay [6] (setting [10]) it was 92.5%. Further, in assay [2], the Her2 level was 77.5% (inactive). Moreover, the differential viability (reversal) in assay [6] (H69AR cells + 2 uM doxorubicin) was -5.62% (inactive). Besides, the results for the inhibition in assay [7] and in assay [8] were -7.76% (inactive) and -6.17% (inactive), respectively.

For the molecule `COc1ccc(CC(=O)NCc2ccccc2)cc1S(=O)(=O)N1CCOCC1`, the viability is 110% in assay [1]; 110% (inactive) in assay [3]; 93.5% (inactive) in assay [4]; 89% (inactive) in assay [5]; 98.1% in assay [6] (setting [9]); 89% in assay [6] (setting [10]). Further, the Her2 level in assay [2] is 106% (inactive). In assay [6] (H69AR cells + 2 uM doxorubicin), the differential viability (reversal) is -9.06% (inactive). The inhibition in assay [7] is -2.5% (inactive); in assay [8], 5.82% (inactive).

As for `CC(C)Cc1n[nH]c(=O)[nH]1`, the viability in assay [1] was 118%; in assay [3], 118% (inactive); in assay [4], 93.9% (inactive); in assay [5], 98.4% (inactive); in assay [6] (setting [9]) it was 88.7%; in assay [6] (setting [10]) it was 98.4%. The Her2 level in assay [2] is 115% (inactive). In addition, the differential viability (reversal) in assay [6] (H69AR cells + 2 uM doxorubicin) was 9.75% (inactive). The values for the inhibition in assay [7] and in assay [8] were -6.93% (inactive) and -9.84% (inactive), respectively.

Consider `c1ccc(-c2n[nH]c3ccccc23)cc1`, for which the viability is 118% in assay [1]; 118% (inactive) in assay [3]; 84.9% (inactive) in assay [4]; 103% (inactive) in assay [5]; 91.9% in assay [6] (setting [9]); 103% in assay [6] (setting [10]). Further, the Her2 level in assay [2] is 85% (inactive). The differential viability (reversal) in assay [6] (H69AR cells + 2 uM doxorubicin) is 11.4% (inactive). The inhibition is -3.55% (inactive) in assay [7] and 2.1% (inactive) in assay [8].

Take `COc1ccccc1OC(=O)c1ccc(SC)cc1OC`: the viability in assay [1] is 83%; in assay [3], 83% (inactive); in assay [4] it was 98.4% (inactive); in assay [5] it was 94.1% (inactive); in assay [6] (setting [9]), 91.4%; in assay [6] (setting [10]) it was 94.1%. In addition, the Her2 level in assay [2] is 88% (inactive). Further, the differential viability (reversal) in assay [6] (H69AR cells + 2 uM doxorubicin) is 2.65% (inactive). The results for the inhibition in assay [7] and in assay [8] were 1.05% (inactive) and -5.97% (inactive), respectively.
